According to ChEMBL document CHEMBL3877272, “Synthesis and anti-mitotic activity of 6,7-dihydro-4H-isothiazolo[4,5-b]pyridin-5-ones: In vivo and cell-based studies” (Eur J Med Chem, 2017):
pIC50: −log10 of the molar value. Active and inactive are the calls of the source.

Columns and labels:
Paracentrotus lividus [1] = assay: Antimitotic activity in sea urchin embryo assessed as cleavage alteration exposed 8 to 15 mins after fertilization 45 to 55 mins before first mitotic cycle completion measured at 2.5 to 5.5 hrs post dose; type: functional
Method in brief: (§1)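 Paracentrotus lividus eggs, fertilized in filtered seawater, cultured as monolayer (up to 2000 embryos/mL) at room temperature. Exposed 8–15 min post-fertilization to 2-fold decreasing concentrations (DMSO stock diluted in EtOH; final DMSO ≤0.05%, EtOH ≤1%). Cleavage alteration scored at 8-cell, arrest at early blastula stage (2.5–5.5 h). Effective threshold concentration reported; duplicate measurements.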

Paracentrotus lividus [2] = assay: Antimitotic activity in sea urchin embryo assessed as cleavage arrest exposed 8 to 15 mins after fertilization 45 to 55 mins before first mitotic cycle completion measured at 2.5 to 5.5 hrs post dose; type: functional; method in brief: as §1
Paracentrotus lividus [3] = assay: Antimitotic activity in sea urchin free-swimming blastulae assessed as microtubule destabilization by measuring embryo spinning exposed 8 to 10 hrs after fertilization measured after 15 mins to 20 hrs; type: functional, Blastula
Method in brief: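 Free-swimming P. lividus blastulae just after hatching (8–10 h post-fertilization) from same culture, exposed in seawater to 2-fold decreasing concentrations (DMSO stock diluted in EtOH). Settling to well bottom with rapid spinning around animal-vegetal axis scored by light microscopy over 15 min–20 h. Effective threshold concentration; duplicate measurements.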

Paracentrotus lividus [4] = assay: Antimitotic activity in early pluteus stage of sea urchin embryo assessed as growth inhibition of skeletal spicules at 1 uM; type: functional, tissue-based; details: Spicule
Method in brief: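 P. lividus embryos (gametes by intracoelomic 0.5 M KCl, fertilized in filtered seawater, room temperature, paddle agitation 60 rpm); compound from 10 mM DMSO stock diluted 10-fold in 96% EtOH; growth of skeletal spicules scored by light microscopy at early pluteus stage.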

[5] = Antiproliferative activity against human NCI60 cells at 10 uM after 48 hrs by SRB assay relative to control; type: functional; details: NCI60, 48 h, read-out: GI
[6] = Solubility in seawater assessed as micro-crystal formation at 1 uM by light microscopy; type: physicochemical
Method in brief: (§2)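 Compound from 10 mM DMSO stock diluted 10-fold in 96% EtOH, added to seawater with sea urchin embryos; microcrystal formation checked by light microscopy.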

[7] = Antiproliferative activity against human NCI60 cells measured after 48 hrs by SRB assay; type: functional; details: NCI60, 48 h
[8] = Antiproliferative activity against human OVCAR8 cells measured after 3 to 4 days by Celltiter-Glo luminescent cell viability assay; type: functional; details: OVCAR-8
[9] = Antiproliferative activity against human NCI/ADR-RES cells measured after 3 to 4 days by Celltiter-Glo luminescent cell viability assay; type: functional
[10] = Antiproliferative activity against human Caov3 cells measured after 96 hrs by Celltiter-Glo assay; type: functional, cell-based; details: Caov-3, 96 h
Method in brief: (§3)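 Cells plated 24 h, then treated 96 h with 0.1% DMSO or concentrations […]; growth by CellTiter-Glo luminescence, normalized to DMSO control; IC50 from dose–response curves by logistic nonlinear regression; mean of three independent experiments.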

[11] = Antiproliferative activity against human TOV112D cells measured after 96 hrs by Celltiter-Glo assay; type: functional, cell-based; method in brief: as §3
[12] = Antiproliferative activity against human MDA-MB-231 cells measured after 96 hrs by Celltiter-Glo assay; type: functional, cell-based; details: MDA-MB-231, 96 h; method in brief: as §3
[13] = Antiproliferative activity against human MDA-MB-468 cells measured after 96 hrs by Celltiter-Glo assay; type: functional, cell-based; details: MDA-MB-468, 96 h; method in brief: as §3
[14] = Antiproliferative activity against human MDA-MB-468 cells measured after 48 hrs by SRB assay; type: functional, cell-based; details: MDA-MB-468, 48 h
[15] = Antiproliferative activity against human MDA-MB-435 cells measured after 96 hrs by Celltiter-Glo assay; type: functional, cell-based; details: MDA-MB-435, 96 h; method in brief: as §3
[16] = Antiproliferative activity against human MDA-MB-435 cells measured after 48 hrs by SRB assay; type: functional, cell-based; details: MDA-MB-435, 48 h
[17] = Antiproliferative activity against human NCI-H1975 cells measured after 96 hrs by Celltiter-Glo assay; type: functional, cell-based; details: NCI-H1975, 96 h; method in brief: as §3
[18] = Antiproliferative activity against human MDA-MB-DYT2 cells measured after 96 hrs by Celltiter-Glo assay; type: functional, cell-based; method in brief: as §3
[19] = Antiproliferative activity against human A2780 cells measured after 3 days by Celltiter-Glo assay; type: functional, cell-based; details: A2780, 72 h
Method in brief: (§4)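 Cells in ATCC-recommended medium, STR-authenticated, mycoplasma-tested; 3-day exposure to varying concentrations; viability by CellTiter-Glo luminescence normalized to DMSO control; IC50 from logistic nonlinear regression; mean of three independent experiments.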

[20] = Antiproliferative activity against human A2780cis cells measured after 3 days by Celltiter-Glo assay; type: functional, cell-based; details: A2780cisR, 72 h; method in brief: as §4
[21] = Antiproliferative activity against human A2780/ADR cells measured after 3 days by Celltiter-Glo assay; type: functional, cell-based; details: 72 h; method in brief: as §4
[22] = Antiproliferative activity against human MOR cells measured after 3 days by Celltiter-Glo assay; type: functional, cell-based; details: 72 h; method in brief: as §4
[23] = Antiproliferative activity against human MOR/CPR cells measured after 3 days by Celltiter-Glo assay; type: functional, cell-based; details: 72 h; method in brief: as §4
[24] = Antiproliferative activity against human adriamycin-resistant MOR cells measured after 3 days by Celltiter-Glo assay; type: functional, cell-based; details: 72 h; method in brief: as §4
[25] = Cell cycle arrest in human NCI-H1975 cells assessed mitotic index by measuring level of phospho-histone H3 positive cells at 1 uM measured after 24 hrs by DNA dye based flow cytometry (reference value: 1.9); type: functional
[26] = Cell cycle arrest in human MDA-MB-468 cells assessed mitotic index by measuring level of phospho-histone H3 positive cells at 1 uM measured after 24 hrs by DNA dye based flow cytometry (reference value: 2.18); type: functional
[27] = Cell cycle arrest in human NCI-H1975 cells assessed as accumulation in G2/M phase at 1 uM measured after 24 hrs by DNA dye based flow cytometry (reference value: 20%); type: functional
Method in brief: (§5)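 Cells exposed to 1 µM compound or 0.1% DMSO for 24 h; stained with bivariate cell cycle kit (DNA dye); Sub-G1, G1, S and G2/M fractions by flow cytometry as mean percentage with standard error; two independent experiments in duplicate.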

[28] = Cell cycle arrest in human NCI-H1975 cells assessed as reduction in G1 phase at 1 uM measured after 24 hrs by DNA dye based flow cytometry; type: functional; method in brief: as §5
[29] = Cell cycle arrest in human NCI-H1975 cells assessed as reduction in S phase at 1 uM measured after 24 hrs by DNA dye based flow cytometry; type: functional; method in brief: as §5
[30] = Cell cycle arrest in human NCI-H1975 cells assessed as accumulation in sub-G1 phase at 1 uM measured after 24 hrs by DNA dye based flow cytometry; type: functional; method in brief: as §5
[31] = Cell cycle arrest in human MDA-MB-468 cells assessed as accumulation in sub-G1 phase at 1 uM measured after 24 hrs by DNA dye based flow cytometry; type: functional; method in brief: as §5
[32] = Cell cycle arrest in human MDA-MB-468 cells assessed as reduction in S phase at 1 uM measured after 24 hrs by DNA dye based flow cytometry; type: functional; method in brief: as §5
[33] = Cell cycle arrest in human MDA-MB-468 cells assessed as reduction in G1 phase at 1 uM measured after 24 hrs by DNA dye based flow cytometry; type: functional; method in brief: as §5
NCI-H1975 = assay: Induction of microtubule disintegration in human NCI-H1975 cells at 1 uM measured upto 24 hrs by Hoechst staining-based laser scanning microscopic method; type: cell-based
Method in brief: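 NCI-H1975 cells, 0.1% DMSO or 1 µM compound for 6, 16 and 24 h; paraformaldehyde-fixed, Triton-permeabilized, BSA-blocked, anti-β-tubulin (1:1000, overnight 4 °C) with Alexa Fluor 647 secondary, Hoechst nuclear counterstain; laser scanning confocal imaging.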

[34] = Solubility in seawater assessed as micro-crystal formation at 2 uM by light microscopy; type: physicochemical; method in brief: as §2
[35] = Solubility in DMSO; type: physicochemical

| SMILES | EC (Paracentrotus lividus [1]) [µM] | EC (Paracentrotus lividus [2]) [µM] | EC (Paracentrotus lividus [3]) [µM] | GI50 [7] [nM] | GI50 [8] [nM] | GI50 [9] [nM] | pIC50 [10] | pIC50 [11] | pIC50 [12] | pIC50 [13] | pIC50 [14] | pIC50 [15] | pIC50 [16] | pIC50 [17] | pIC50 [18] | further results |
| --- | --- | --- | --- | --- | --- | --- | --- | --- | --- | --- | --- | --- | --- | --- | --- | --- |
| COc1cc(C2CC(=O)Nc3c(-c4ccc(F)cc4)nsc32)cc2c1OCO2 (stereo unspecified) | >4 | >4 | >4 | – | – | – | – | – | – | – | – | – | – | – | – | Activity (Paracentrotus lividus [4]): Active; inhibition of growth at 10 µM [5]: 10.1% |
| COc1ccc(-c2nsc3c2NC(=O)CC3c2ccc3c(c2)OCO3)cc1 (stereo unspecified) | 0.01 | 0.1 | 0.2 | 1550 | 3040 | 524 | – | – | – | – | – | – | – | – | – | solubility [6]: Insoluble |
| COc1ccc(-c2nsc3c2NC(=O)CC3c2ccsc2)cc1 (stereo unspecified) | 0.002 | 0.005 | 0.1 | 302 | – | – | 6.82 | 6.87 | 6.72 | 6.79 | 6.93 | 7.09 | 7.63 | 6.60 | 6.51 | pIC50 [19]: 6.64; pIC50 [20]: 6.73; pIC50 [21]: 6.45; pIC50 [22]: 6.15; pIC50 [23]: 6.49; pIC50 [24]: 7.20; Activity index [25]: 6.95; Activity index [26]: 11.3; Activity [27]: 30%; Activity [28]: Active; Activity [29]: Active; Activity [30]: Active; Activity [31]: Active; Activity [32]: Active; Activity [33]: Active; Activity (NCI-H1975): Active |
| COc1ccc(-c2nsc3c2NC(=O)CC3c2cccc(OC)c2)cc1 (stereo unspecified) | 0.01 | 0.05 | 0.1 | 1550 | 3220 | 420 | 5.83 | 6.09 | 5.86 | 6.18 | 6.40 | 6.23 | 6.55 | 5.70 | 5.72 | solubility [34]: Insoluble |
| COc1ccc(-c2nsc3c2NC(=O)CC3c2cc(OC)c3c(c2)OCO3)cc1 (stereo unspecified) | >4 | >4 | >4 | – | – | – | – | – | – | – | – | – | – | – | – | solubility [35]: Soluble |
